Source: PubChem BioAssay
Wee1 stabilizer: human Wee1 degradation inhibition, primary screen; P30291; HeLa Luc-Wee1K328M stability, luciferase luminescence; 100% = proteasome inhibitor MG132 effect; reporter increase, % at 5 µM; hit rate 1.2% among 220,000; AID 1321;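 active = activation above the mean of all tested compounds plus 3 SD, set per screening run, cut at about 8.8% in these data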;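 also: cells exposed to compound for 20 h before luminescence read; 0% = DMSO alone and 100% = MG132 at 30 µM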
Mdm2 ligase inh: Mdm2 E3 ligase (human) inhibition; cell-based MDM2 ubiquitination luciferase reporter, 2 h; 0 = plate control, 100 = twice control, blank-subtracted; Q00987; signal enhancement, % at 5 µM; hit rate 0.11% among 210,000;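 active = signal enhancement of 30% or more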;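 also: luminescence tracks abundance of the self-degrading MDM2-luciferase fusion protein; higher signal means inhibition of MDM2 E3 ligase activity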
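Assay system: stable mammalian line carrying autodegrading MDM2–luciferase fusion reporter; amount: 2000 cells seeded into each well; buffer or medium: DMEM; benchmarks: plate control and blank wells; signal: luciferase luminescence; timing: 2 h compound exposure at 37 °C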
APP 5'UTR act: APP 5'UTR luciferase reporter activation. AID 1276. hit rate 1% among 190,000. activation, % at 2 µM. SH-SY5Y APP 5'UTR luciferase reporter, luminescence; zero percent = DMSO vehicle wells;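 active = activation above a set limit, based on mean plus 3 SD of controls, cut at about 140% in these data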
NF-kB neuron act: compounds increasing NF-kB expression in human neuronal cells; NF-kB reporter expression; active compounds read high; fold change at 12.5 µM; hit rate 1.6% among 190,000; in the data active = fold change above about 3.3
STAT1 act: activators of IFN-gamma induced STAT1 signaling; NIH 3T3 STAT1-luciferase reporter, luminescence; 100% = IFN-gamma alone, no compound; activation (% of control), % at 5.5 µM; hit rate 2.6% among 200,000; AID 932;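 active = activation above the screen-wide mean activation plus 3 SD, cut at about 130% in these data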;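 also: raw ratio to IFN-gamma control signal so 100% means no change and 0% no light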
p97 inhibitor: inhibitors of human p97 ATPase; P55072; recombinant p97 ATPase, Kinase-Glo ATP luminescence, 3 h; inhibition, % at 8 µM; hit rate 0.42% among 220,000; AID 1481; in the data active = inhibition above about 15%;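 also: 0% = DMSO vehicle and 100% = wells lacking enzyme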
Target sequence (P55072 whole entry, looked up): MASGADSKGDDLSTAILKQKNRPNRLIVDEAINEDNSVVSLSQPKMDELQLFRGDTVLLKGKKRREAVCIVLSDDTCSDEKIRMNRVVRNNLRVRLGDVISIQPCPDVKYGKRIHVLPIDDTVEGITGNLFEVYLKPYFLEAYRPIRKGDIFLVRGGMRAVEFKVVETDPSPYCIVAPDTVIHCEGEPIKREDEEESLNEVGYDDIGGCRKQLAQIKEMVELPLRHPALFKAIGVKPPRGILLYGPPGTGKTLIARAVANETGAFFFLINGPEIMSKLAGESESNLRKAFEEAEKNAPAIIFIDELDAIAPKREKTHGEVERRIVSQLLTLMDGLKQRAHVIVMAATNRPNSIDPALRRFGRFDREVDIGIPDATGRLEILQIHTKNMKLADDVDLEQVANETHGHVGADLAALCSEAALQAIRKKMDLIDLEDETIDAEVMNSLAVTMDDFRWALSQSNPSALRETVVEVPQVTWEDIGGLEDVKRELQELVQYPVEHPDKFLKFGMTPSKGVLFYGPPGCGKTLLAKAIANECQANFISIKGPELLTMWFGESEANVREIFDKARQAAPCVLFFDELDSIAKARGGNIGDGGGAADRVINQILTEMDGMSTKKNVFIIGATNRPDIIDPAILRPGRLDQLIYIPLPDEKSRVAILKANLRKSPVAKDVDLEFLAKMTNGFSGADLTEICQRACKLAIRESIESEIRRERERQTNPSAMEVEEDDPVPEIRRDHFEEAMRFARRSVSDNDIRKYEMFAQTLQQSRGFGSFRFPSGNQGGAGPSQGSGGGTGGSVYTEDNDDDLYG
An asterisk follows results filed as active; . = no result shown. Hits are enriched below; roughly 4.6% of the tested compounds scored in any of these assays.

SMILES	Wee1 stabilizer	Mdm2 ligase inh	APP 5'UTR act	NF-kB neuron act	STAT1 act	p97 inhibitor
Cc1cc(C(F)(F)F)n2nc(-c3cnn(C)c3C(F)(F)F)c(Br)c2n1	-2	-6	6	1.1	105	1
CC1CCCCN1C(=O)COc1ccc(F)cc1 (stereo not drawn)	9.6*	-13	7	1	106	2
c1ccc(CSC2=NNC(c3ccccn3)S2)cc1 (stereo not drawn)	-2	37*	.	.	.	-4
O=C(/C=C\c1ccc(-c2ccccc2)o1)c1ccccc1	8.8*	-9	26	2.3	113	7
COc1cc(NC(=O)c2cc3sccc3n2C)cc(OC)c1	9.0*	-7	104	2.5	132*	5
C=CCOc1ccc(/C=C/C(C)=N\O)cc1	-2	-20	92	4.2*	132*	4
CC(C)NCC1CCc2cc(CO)c([N+](=O)[O-])cc2N1 (stereo not drawn)	2	-8	.	.	.	-1
CCOC(=O)c1cccc(NS(=O)(=O)c2cnc[nH]2)c1	-2	-18	-26	0.98	103	5
O=C(Nc1nc(=O)c2ccccc2s1)c1ccccc1	-1	-25	66	3.6*	138*	1
Cc1ccc(C(=O)Nc2ccc3c(c2)CCC3)cc1	-1	-81	154*	6.4*	40	-2
CCOc1ccc(-c2nnc(-c3ccco3)o2)cc1OCC	6	13	15	1.8	125	3
Cn1c(=O)c(/C=C/c2ccccc2)nc2ccccc21	4	-15	138*	4.2*	134*	-3
Cc1ccc(NC(=O)CSc2ncc3ccccn23)cc1	4	-8	32	1.9	122	1
O=c1c2c3c(sc2nc2n1CCCCC2)CCCC3	0	-23	70	4.1*	143*	1
O=C(N/N=C/c1ccc2cccnc2c1)c1ccco1	1	-55	166*	3.5*	99	-4
COc1nnc(-c2ccccc2)s1	2	3	-3	1.5	103	-2
Cc1ccnc(NS(=O)(=O)c2ccc(NC(=O)c3ccc([N+](=O)[O-])s3)cc2)n1	7	-7	16	5.7*	87	6
COc1ccc(-c2cc(C(F)(F)F)n3ncc(C(=O)N(C)Cc4ccccc4)c3n2)cc1	3	-7	-5	0.6	87	-1
O=C(Nc1ccc(Cl)cc1)/C(=C/c1ccc([N+](=O)[O-])cc1)c1nc2ccccc2s1	-3	-20	-96	.	114	1
COC(=O)/C=C/c1oc2ccccc2c1C	-1	-8	3	1.3	111	5
CCN(CC)c1ccc(NC(=O)c2cc(Cl)ccc2OC)cc1	4	-18	-3	0.8	95	-1
O=C(O)c1ccc(N2CCS(=O)(=O)CC2)cc1	4	-15	14	0.95	100	4
COc1ccc(C(=O)/C=C/c2cccs2)c(OC(=O)c2cccc([N+](=O)[O-])c2)c1	0	-4	21	6*	112	8
C1=Nc2ccccc2CN1c1ccccc1	0	-8	19	2	130*	3
COC(=O)c1c(SCC(=O)Nc2ccc(C)c(C)c2)nc(=O)[nH]c1C	0	.	.	.	.	0
SMILES	Wee1 stabilizer	Mdm2 ligase inh	APP 5'UTR act	NF-kB neuron act	STAT1 act	p97 inhibitor
O=C(O)c1ccc(NC(=O)c2cn(-c3ccccc3)nc2-c2ccc(Br)cc2)cc1	0	6	13	1.1	119	-2
O=C(NC1=NCCS1)c1ccc(OCC2CCCO2)cc1 (stereo not drawn)	0	-9	85	2.4	120	2
CCC(C)(C)C1CCC(=NNC(=O)c2ccoc2C)CC1 (stereo not drawn)	4	-11	144*	1.7	126	-9
O=C(Nc1ccc([N+](=O)[O-])cn1)c1ccc(Br)o1	10*	0	25	1.4	111	-9
COC(=O)c1ccc(-c2ccc(C(c3c(C)[nH][nH]c3=O)c3c(C)[nH][nH]c3=O)o2)cc1	0	-14	-18	0.56	95	11
O=c1cc(N2CCOCC2)c2ccccc2o1	-1	-7	-5	1.2	107	-2
Cc1cccc(NC(=S)NNC(=O)c2csc3c2CCCC3)c1	3	-16	92	1.9	115	1
Cc1ccc(-c2cc(C(F)(F)F)n3ncc(C(=O)N4CCN(C)CC4)c3n2)cc1	9.2*	-10	-4	1.4	97	-6
CCOC(=O)C(=O)c1c(-c2ccccc2)nc2ccccn12	3	-17	0	1.2	99	2
COc1ccc(OCCN2C(=O)c3ccccc3C2=O)cc1	2	-7	8	1.7	126	3
O=C(N/N=C/c1cccc([N+](=O)[O-])c1)c1cccc(Br)c1	9.4*	-11	-4	1.5	102	-1
O=C(/C=C/Nc1ccccc1F)c1cccs1	1	-63	175*	7.2*	100	-4
CCCN=C(C)C1=C(O)c2ccccc2C1=O	9.1*	-9	23	1.9	126	3
O=C(N/N=C/c1ccc(Br)s1)c1ccc([N+](=O)[O-])cc1	9.0*	-5	-36	1.3	108	6
Cc1ccc(-c2cc(=O)c3cc(C)ccc3[nH]2)cc1	1	.	115	5.8*	146*	8
CCOC(=O)c1c(C)nn(-c2ccc(NC(=O)CSCC(=O)O)cc2)c1C	-1	-4	.	.	.	-1
Cc1ccc(C2=NN(C(=S)Nc3ccccc3)C(c3ccco3)C2)cc1 (stereo not drawn)	4	8	89	2.8	134*	5
CCN(CC(=O)Nc1ccc(N2CCOCC2)cc1)Cc1nc2ccccc2c(=O)[nH]1	-3	39*	-4	1.1	102	1
OCCC1CN(Cc2cccn2-c2ncccn2)CCN1CCc1ccccc1 (stereo not drawn)	-3	-12	11	1.4	102	2
Cc1ccc(S(=O)(=O)N(C)C)cc1NC(=O)c1cccnc1Oc1ccccc1	2	-1	.	.	.	-1
COc1ccc(-c2nnc(-c3ccc(N)cc3)o2)cc1	2	-32	79	5.7*	140*	3
COc1ccc(OCc2nc(-c3ccc(F)c(F)c3)cs2)cc1	-1	-8	.	.	.	-1
COc1ccc(NC(=O)Nc2sc(=S)n(C)c2C)cc1	12*	-14	12	1.1	95	2
Cc1oc(=O)c(NC(=O)c2ccccc2)cc1C(=O)c1ccccc1	0	-4	55	2.4	111	2
Cc1ccc(NC(=O)c2ccc(OC(=O)c3cc4ccccc4o3)cc2)cc1	1	-15	38	1.9	134*	-3
